Assay results from different studies.
Each line is one published result; the experiments were not run side by side. Values after ≈ are worked out from the molar mass of the structure shown.

`CCOC(=O)c1c(NCCCN)c2c([nH]c1=O)CCC2` gave an EC50 of > 100 µM (Human immunodeficiency virus 1; viral replication, inhibitor; IIIB; 72 h).
With `CC(C)(C#Cc1ccc(-c2ccc(Cl)c3c(NS(C)(=O)=O)nn(CC(F)(F)F)c23)c([C@@H](CC2CCCC2)NC(=O)Cn2nc(C(F)(F)F)c3c2C(F)(F)[C@H]2C[C@@H]32)n1)S(C)(=O)=O` the EC50 was 0.0123 µM (Human immunodeficiency virus 1; viral replication, inhibitor).
With `Cc1nc(Nc2ncc(C(=O)Nc3c(C)cccc3Cl)s2)cc(N2CC[C@H](O)C2)n1` the IC50 was > 10 µM (CCRF-CEM; cell growth or viability, ATP luminescence; 72 h).
`CO[C@H]1/C=C/O[C@@]2(C)Oc3c(C)c(O)c4c(O)c(c(/C=N/N5CCN(C)CC5)c(O)c4c3C2=O)NC(=O)/C(C)=C\C=C\[C@H](C)[C@H](O)[C@@H](C)[C@@H](O)[C@@H](C)[C@H](OC(C)=O)[C@@H]1C` has an MIC90 of 10 µM (≈ 8.23 µg/mL) (Mycobacterium marinum; microbial growth).
`C=CCNc1c2c([nH]c(=O)c1C(=O)OCC)CCC2` gave an EC50 of > 100 µM (Human immunodeficiency virus 1; viral replication, inhibitor; IIIB; 72 h).
`O=c1[nH]ncc(NN=Cc2cn(-c3ccccc3)nc2-c2cc3ccccc3oc2=O)c1Cl` has a CC50 of 36.2 µM (CCRF-CEM; cell growth or viability; 48 h).
`CCCNc1c2c([nH]c(=O)c1C(=O)OCC)CCC2` gave an EC50 of 30.6 µM (Human immunodeficiency virus 1; viral replication, inhibitor; IIIB; 72 h).
`CC(C)(C#Cc1ccc(-c2ccc(Cl)c3c(NS(C)(=O)=O)nn(CC(F)(F)F)c23)c([C@H](Cc2cc(F)cc(F)c2)NC(=O)Cn2nc(C(F)(F)F)c3c2C(F)(F)[C@@H]2C[C@H]32)n1)S(C)(=O)=O` has an EC50 of 0.00019 µM (Human immunodeficiency virus 1; viral replication, inhibitor).
With `Cc1cc(/C=C/C#N)cc(C)c1Nc1ccnc(Nc2ccc(C#N)cc2)n1` the EC50 was 0.00089 µM (Human immunodeficiency virus 1; viral replication, inhibitor; TZM-bl, IIIB; 48 h).
`CCOC(=O)c1c(NCCO)c2c([nH]c1=O)CCC2` has an EC50 of > 100 µM (Human immunodeficiency virus 1; viral replication, inhibitor; IIIB; 72 h).
`CC(=O)ON=C1C=CC(=C(C#N)c2ccccc2)C=C1` gave an IC50 of 24 µg/mL (HDF-1; cell growth or viability, MTT; 72 h).
`CC(C)(C#Cc1ccc(-c2ccc(Cl)c3c(NS(C)(=O)=O)nn(CC(F)(F)F)c23)c([C@@H](CC2CC2)NC(=O)Cn2nc(C(F)(F)F)c3c2C(F)(F)[C@@H]2C[C@H]32)n1)S(C)(=O)=O` gave an EC50 of 0.0038 µM (Human immunodeficiency virus 1; viral replication, inhibitor).
For `O=C(N[C@@H](CSCc1ccccc1)C(=O)NO)c1ccccc1`, the IC50 was 68.2 µM (HCC4006; cell growth or viability, MTT; 48 h).
